Active and inactive are the calls of the source. The rule behind the calls is not given here.
Assays:
[1] = system: HUVEC; test: Ratio of itraconazole IC50 to compound IC50 for antiangiogenic activity in human HUVEC cells assessed as inhibition of cell proliferation; format: functional
[2] = target: Vascular endothelial growth factor receptor 2 (Homo sapiens) (UniProt P35968); test: Inhibition of VEGFR2 glycosylation in human HUVEC cells at 2 uM after 24 hrs by Western blot analysis; format: cell-based
Procedure, shortened: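 Pooled HUVEC (passage ≤8, EGM-2) seeded 5 × 10^4 per well, recovered overnight, then given fresh media with analogue added from 200X DMSO stocks; 24 h exposure. Cells lysed in 2X SDS sample buffer (ice 10 min, boiled 10 min), 6% SDS-PAGE, PVDF blot probed with anti-VEGFR2 and HRP anti-rabbit IgG, ECL detection.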

[3] = Inhibition of hedgehog signaling pathway in mouse Ptch+/- p53-/- medulloblastoma cells assessed as inhibition of receptor-mediated Gli1 transcriptional activity at antiproliferative IC90 concentration after 24 hrs by RT-PCR analysis relative to control
[4] = Ratio of itraconazole IC50 to compound IC50 for antiproliferative activity against mouse Ptch+/- p53-/- medulloblastoma cells isolated from allografts in nude Harlan mouse after 96 hrs; format: functional, Medulloblastoma cell
Procedure, shortened: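 Ptch−/+;p53−/− MB cells from nude-mouse allografts (ficoll-purified, three neurosphere passages, CD15 confirmed by flow cytometry) disaggregated and seeded in NBMedia with multiple analogue concentrations for 96 h. Cell number read by MTS-type CellTiter 96 AQueous absorbance; IC50 fitted from dose–response curves of mean corrected absorbance normalized to control, expressed relative to itraconazole.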

Vascular endothelial growth factor receptor 2 (Homo sapiens), sequence (P35968 whole entry): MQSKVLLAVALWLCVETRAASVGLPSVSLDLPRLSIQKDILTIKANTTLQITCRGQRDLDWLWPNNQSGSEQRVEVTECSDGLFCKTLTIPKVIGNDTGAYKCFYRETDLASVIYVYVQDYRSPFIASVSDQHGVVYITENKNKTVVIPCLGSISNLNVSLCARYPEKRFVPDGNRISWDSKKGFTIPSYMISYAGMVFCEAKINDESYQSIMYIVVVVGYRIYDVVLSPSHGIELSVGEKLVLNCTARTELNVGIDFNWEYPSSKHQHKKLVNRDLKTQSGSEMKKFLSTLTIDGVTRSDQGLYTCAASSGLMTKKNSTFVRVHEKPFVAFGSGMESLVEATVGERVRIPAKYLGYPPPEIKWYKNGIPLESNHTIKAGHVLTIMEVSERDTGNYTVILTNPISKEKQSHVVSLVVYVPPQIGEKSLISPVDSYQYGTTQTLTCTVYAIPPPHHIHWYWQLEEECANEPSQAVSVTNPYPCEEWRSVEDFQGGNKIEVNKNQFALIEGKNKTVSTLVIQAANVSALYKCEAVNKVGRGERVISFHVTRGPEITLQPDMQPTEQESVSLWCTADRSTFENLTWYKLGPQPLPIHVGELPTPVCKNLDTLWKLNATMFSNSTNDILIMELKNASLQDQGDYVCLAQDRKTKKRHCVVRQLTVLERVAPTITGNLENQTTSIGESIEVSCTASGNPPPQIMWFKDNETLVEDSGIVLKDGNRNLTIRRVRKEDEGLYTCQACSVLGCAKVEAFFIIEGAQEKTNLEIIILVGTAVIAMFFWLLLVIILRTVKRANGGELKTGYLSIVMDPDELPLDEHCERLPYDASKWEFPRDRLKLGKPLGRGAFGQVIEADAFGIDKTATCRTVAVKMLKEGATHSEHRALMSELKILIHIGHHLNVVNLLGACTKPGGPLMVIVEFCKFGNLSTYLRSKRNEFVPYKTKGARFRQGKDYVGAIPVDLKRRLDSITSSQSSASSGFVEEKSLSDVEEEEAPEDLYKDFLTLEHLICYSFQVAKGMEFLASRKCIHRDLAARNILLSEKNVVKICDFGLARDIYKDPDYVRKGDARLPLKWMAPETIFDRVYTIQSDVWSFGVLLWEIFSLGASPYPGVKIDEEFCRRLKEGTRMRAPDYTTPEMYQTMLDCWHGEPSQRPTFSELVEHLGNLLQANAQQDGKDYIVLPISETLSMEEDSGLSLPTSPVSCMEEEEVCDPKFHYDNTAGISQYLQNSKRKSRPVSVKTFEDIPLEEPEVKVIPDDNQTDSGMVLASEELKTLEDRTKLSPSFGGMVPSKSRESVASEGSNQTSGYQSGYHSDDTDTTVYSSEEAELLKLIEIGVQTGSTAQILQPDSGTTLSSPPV

| SMILES | inhibition [2] | fold change (FC) [3] | Ratio IC50 [1] | Ratio IC50 [4] |
| --- | --- | --- | --- | --- |
| CCCCn1ncn(-c2ccc(N3CCN(c4ccc(OC[C@@H]5CO[C@@](Cn6cncn6)(c6ccc(Cl)cc6Cl)O5)cc4)CC3)cc2)c1=O | inactive | > 0.45 | 2.1 | 0.7 |
| CCC1(Cn2ncn(-c3ccc(N4CCN(c5ccc(OC[C@@H]6CO[C@@](Cn7cncn7)(c7ccc(Cl)cc7Cl)O6)cc5)CC4)cc3)c2=O)COC1 | Active | 0.16 | 0.77 | 0.74 |
| CC(C)Cn1ncn(-c2ccc(N3CCN(c4ccc(OC[C@@H]5CO[C@@](Cn6cncn6)(c6ccc(Cl)cc6Cl)O5)cc4)CC3)cc2)c1=O | Active | > 0.45 | 1.32 | 0.86 |
| O=C(c1ccccc1)c1ccc(OCCCCCCn2ncn(-c3ccc(N4CCN(c5ccc(OC[C@@H]6CO[C@@](Cn7cncn7)(c7ccc(Cl)cc7Cl)O6)cc5)CC4)cc3)c2=O)cc1 | inactive | > 0.45 | >69.9 | 0.8 |
| CC[C@@H](C)n1ncn(-c2ccc(N3CCN(c4ccc(OC[C@H]5CO[C@](Cn6cncn6)(c6ccc(Cl)cc6Cl)O5)cc4)CC3)cc2)c1=O | Active |  | 2.5 | 1.7 |
| O=c1n(-c2ccc(N3CCN(c4ccc(OC[C@@H]5CO[C@@](Cn6cncn6)(c6ccc(Cl)cc6Cl)O5)cc4)CC3)cc2)cnn1C1CCCCC1 | Active | > 0.45 | 0.44 | 0.37 |
| [N-]=[N+]=NCCCCCCn1ncn(-c2ccc(N3CCN(c4ccc(OC[C@@H]5CO[C@@](Cn6cncn6)(c6ccc(Cl)cc6Cl)O5)cc4)CC3)cc2)c1=O | Active | 0.16 | 0.3 | 0.7 |
| CC(C)CCn1ncn(-c2ccc(N3CCN(c4ccc(OC[C@@H]5CO[C@@](Cn6cncn6)(c6ccc(Cl)cc6Cl)O5)cc4)CC3)cc2)c1=O | Active | < 0.15 | 1.42 | 0.41 |
| C#CCCCn1ncn(-c2ccc(N3CCN(c4ccc(OC[C@H]5CO[C@](Cn6cncn6)(c6ccc(Cl)cc6Cl)O5)cc4)CC3)cc2)c1=O | inactive | < 0.15 | 0.14 | 0.71 |
| N#CCCCCCn1ncn(-c2ccc(N3CCN(c4ccc(OC[C@@H]5CO[C@@](Cn6cncn6)(c6ccc(Cl)cc6Cl)O5)cc4)CC3)cc2)c1=O | Active | 0.16 | 0.18 | 0.84 |
| CC[C@@H](C)n1ncn(-c2ccc(N3CCN(c4ccc(OC[C@@H]5CO[C@](Cn6cncn6)(c6ccc(Cl)cc6Cl)O5)cc4)CC3)cc2)c1=O | inactive |  | 3.7 | 2.3 |
| O=c1n(-c2ccc(N3CCN(c4ccc(OC[C@@H]5CO[C@@](Cn6cncn6)(c6ccc(Cl)cc6Cl)O5)cc4)CC3)cc2)cnn1CC1CCCC1 | Active | 0.16 | 0.5 | 0.5 |
| O=c1[nH]ncn1-c1ccc(N2CCN(c3ccc(OC[C@@H]4CO[C@@](Cn5cncn5)(c5ccc(Cl)cc5Cl)O4)cc3)CC2)cc1 | inactive | < 0.15 | 2.78 | 0.89 |
| CC(C)n1ncn(-c2ccc(N3CCN(c4ccc(OC[C@@H]5CO[C@@](Cn6cncn6)(c6ccc(Cl)cc6Cl)O5)cc4)CC3)cc2)c1=O | inactive | > 0.45 | 2.18 | 1.06 |
| CC[C@H](C)n1ncn(-c2ccc(N3CCN(c4ccc(OC[C@H]5CO[C@](Cn6cncn6)(c6ccc(Cl)cc6Cl)O5)cc4)CC3)cc2)c1=O | Active |  | 1.6 | 1.3 |
| Cn1ncn(-c2ccc(N3CCN(c4ccc(OC[C@@H]5CO[C@@](Cn6cncn6)(c6ccc(Cl)cc6Cl)O5)cc4)CC3)cc2)c1=O | inactive | > 0.45 | 4 | 2.71 |
| CCn1ncn(-c2ccc(N3CCN(c4ccc(OC[C@@H]5CO[C@@](Cn6cncn6)(c6ccc(Cl)cc6Cl)O5)cc4)CC3)cc2)c1=O | inactive | > 0.45 | 2.94 | 1.62 |

The next lines start with results.

| inhibition [2] | fold change (FC) [3] | SMILES | Ratio IC50 [1] | Ratio IC50 [4] |
| --- | --- | --- | --- | --- |
| Active | < 0.15 | CCCn1ncn(-c2ccc(N3CCN(c4ccc(OC[C@@H]5CO[C@@](Cn6cncn6)(c6ccc(Cl)cc6Cl)O5)cc4)CC3)cc2)c1=O | 1.06 | 1.01 |
| inactive | < 0.15 | CCCCCn1ncn(-c2ccc(N3CCN(c4ccc(OC[C@@H]5CO[C@@](Cn6cncn6)(c6ccc(Cl)cc6Cl)O5)cc4)CC3)cc2)c1=O | 1.09 | 0.66 |
| inactive | < 0.15 | CCC#CCCn1ncn(-c2ccc(N3CCN(c4ccc(OC[C@@H]5CO[C@@](Cn6cncn6)(c6ccc(Cl)cc6Cl)O5)cc4)CC3)cc2)c1=O | 1.09 | 1.07 |
| Active |  | CC[C@@H](C)n1ncn(-c2ccc(N3CCN(c4ccc(OC[C@@H]5CO[C@@](Cn6cncn6)(c6ccc(Cl)cc6Cl)O5)cc4)CC3)cc2)c1=O | 1.1 | 1.4 |
| Active | 0.16 | CC1(CCn2ncn(-c3ccc(N4CCN(c5ccc(OC[C@@H]6CO[C@@](Cn7cncn7)(c7ccc(Cl)cc7Cl)O6)cc5)CC4)cc3)c2=O)N=N1 | >13.8 | 1.32 |
| Active | < 0.15 | CCC(CC)n1ncn(-c2ccc(N3CCN(c4ccc(OC[C@@H]5CO[C@@](Cn6cncn6)(c6ccc(Cl)cc6Cl)O5)cc4)CC3)cc2)c1=O | 1.1 | 0.54 |
| inactive |  | CC[C@@H](C)n1ncn(-c2ccc(N3CCN(c4ccc(OC[C@H]5CO[C@@](Cn6cncn6)(c6ccc(Cl)cc6Cl)O5)cc4)CC3)cc2)c1=O | 3.9 | 1.7 |
| Active | < 0.15 | CCCC(C)n1ncn(-c2ccc(N3CCN(c4ccc(OC[C@@H]5CO[C@@](Cn6cncn6)(c6ccc(Cl)cc6Cl)O5)cc4)CC3)cc2)c1=O (mixture of isomers) | 0.75 | 0.38 |
| Active | < 0.15 | CCC(C)n1ncn(-c2ccc(N3CCN(c4ccc(OCC5COC(Cn6cncn6)(c6ccc(Cl)cc6Cl)O5)cc4)CC3)cc2)c1=O (configuration not stated) [ITRACONAZOLE] | 1 | 1 |
| Active |  | CC[C@H](C)n1ncn(-c2ccc(N3CCN(c4ccc(OC[C@@H]5CO[C@](Cn6cncn6)(c6ccc(Cl)cc6Cl)O5)cc4)CC3)cc2)c1=O | 3.2 | 1.5 |
| inactive | < 0.15 | CC/C=C\CCn1ncn(-c2ccc(N3CCN(c4ccc(OC[C@@H]5CO[C@@](Cn6cncn6)(c6ccc(Cl)cc6Cl)O5)cc4)CC3)cc2)c1=O | 0.73 | 0.94 |
| Active |  | CC[C@H](C)n1ncn(-c2ccc(N3CCN(c4ccc(OC[C@H]5CO[C@@](Cn6cncn6)(c6ccc(Cl)cc6Cl)O5)cc4)CC3)cc2)c1=O | 3.1 | 2.1 |
| Active |  | CC[C@H](C)n1ncn(-c2ccc(N3CCN(c4ccc(OC[C@@H]5CO[C@@](Cn6cncn6)(c6ccc(Cl)cc6Cl)O5)cc4)CC3)cc2)c1=O | 0.8 | 1.3 |

From ChEMBL document CHEMBL1833959, “Itraconazole side chain analogues: structure-activity relationship studies for inhibition of endothelial cell proliferation, vascular endothelial growth factor receptor 2 (VEGFR2) glycosylation, and hedgehog signaling” (2011)
